Source: PubChem BioAssay
Activity calls are given as the source filed them.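 How the source made its calls, unless noted: active means Her2 level under about 52% in both replicate screens, with viability over 70% of control (limit read from the data); inconclusive means Her2 under the limit in one screen only, or viability under 70%; inactive means Her2 level above the set limit.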

Experiments:
[1] = Her2 expression decrease, cell viability multiplex – SKBR3 breast tumor cells, AlphaScreen, ATP viability, primary screen (AID 461); conditions: SKBR3 Her2 protein level, 18-24 h, measured here: SKBR3 viability, ATP luminescence, at 10 µM;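 on Her2 level: lower value means less Her2 protein in the cells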;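 on viability: percent of carrier control wells set as 100% viability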
[2] = biological target: Receptor tyrosine-protein kinase erbB-2 (Homo sapiens) (UniProt P04626); experiment: as above; conditions: 18-24 h, at 10 µM, stronger effect = lower value
Sequence of Receptor tyrosine-protein kinase erbB-2 (Homo sapiens) (P04626 whole entry, looked up): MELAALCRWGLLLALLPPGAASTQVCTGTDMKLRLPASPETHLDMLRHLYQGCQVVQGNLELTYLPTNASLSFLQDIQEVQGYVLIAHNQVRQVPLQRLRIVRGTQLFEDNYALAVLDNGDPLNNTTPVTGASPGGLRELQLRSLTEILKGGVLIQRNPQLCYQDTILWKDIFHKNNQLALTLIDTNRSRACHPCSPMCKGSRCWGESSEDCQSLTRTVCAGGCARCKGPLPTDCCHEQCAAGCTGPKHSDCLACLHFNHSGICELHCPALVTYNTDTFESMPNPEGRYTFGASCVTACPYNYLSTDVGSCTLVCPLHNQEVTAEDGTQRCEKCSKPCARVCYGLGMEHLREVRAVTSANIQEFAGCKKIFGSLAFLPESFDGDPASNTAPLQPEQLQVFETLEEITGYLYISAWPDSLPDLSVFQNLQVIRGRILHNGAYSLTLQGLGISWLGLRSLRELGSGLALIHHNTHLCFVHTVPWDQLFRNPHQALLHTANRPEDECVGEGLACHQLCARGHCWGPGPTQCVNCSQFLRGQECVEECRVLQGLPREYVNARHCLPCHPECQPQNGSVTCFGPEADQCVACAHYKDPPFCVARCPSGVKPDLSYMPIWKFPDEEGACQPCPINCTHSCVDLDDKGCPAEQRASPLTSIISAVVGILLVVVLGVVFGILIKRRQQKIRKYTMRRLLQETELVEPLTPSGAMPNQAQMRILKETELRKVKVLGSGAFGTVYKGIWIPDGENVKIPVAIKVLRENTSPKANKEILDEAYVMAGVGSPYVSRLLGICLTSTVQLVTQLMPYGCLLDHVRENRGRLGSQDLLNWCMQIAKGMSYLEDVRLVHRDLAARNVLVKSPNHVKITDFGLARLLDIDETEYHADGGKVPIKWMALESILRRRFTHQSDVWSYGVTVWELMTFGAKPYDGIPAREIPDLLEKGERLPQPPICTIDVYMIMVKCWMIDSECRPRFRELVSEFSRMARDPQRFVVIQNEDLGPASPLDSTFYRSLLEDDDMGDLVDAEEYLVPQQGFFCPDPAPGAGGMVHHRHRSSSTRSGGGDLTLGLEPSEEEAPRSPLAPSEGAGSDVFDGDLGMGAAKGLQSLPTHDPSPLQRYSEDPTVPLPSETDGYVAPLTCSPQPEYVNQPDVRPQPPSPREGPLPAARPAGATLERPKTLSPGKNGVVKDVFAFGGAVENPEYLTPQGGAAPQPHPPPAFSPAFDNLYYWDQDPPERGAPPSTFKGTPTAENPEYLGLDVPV

[3] = reduced viability of SK-BR-3 breast cancer cells – cell-based, 24 h, human, pilot screen (AID 572;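 active means viability at or below 10% of carrier control in both of two separate runs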;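 further: compound exposure lasted between 18 and 24 h rather than exactly 24 h; 100% = carrier-treated control wells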); conditions: SK-BR-3 viability, CellTiter-Glo luminescence, at 10 µM, stronger effect = lower value
[4] = HUVEC growth inhibition – cell-based, human, primary screen (AID 575;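 active means viability at or below 30% in both replicate assays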;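 further: 100% = median of untreated cell wells with 0.1% DMSO on each plate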); conditions: HUVEC proliferation, CellTiter-Glo luminescence, 72 h; at 10 µM; stronger effect = lower value
In short: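 system = HUVEC primary cells | amount = 1250 cells/well | buffer or medium = supplemented EBM, 2% fetal bovine serum | dosing = single-point 10 µM, DMSO 0.1% final | times = 72 h compound incubation | detection = CTG luminescence | read-out = % viability relative to median vehicle-well signal on each plate | control set = vehicle and MePR control wells | format = collagen-coated 384-well format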

[5] = H69AR cell proliferation blockers – human, duplicate replicates, primary screen (AID 580;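 active means viability at or under a set limit in both replicates, limit being median viability minus 3 SD, cut at about 48% in these data, passing the limit was not always enough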;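 further: 100% = mean luminescence of untreated wells and 0% = no signal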); conditions: H69AR lung tumor cells viability, ATP luminescence, 72 h; at 10 µM; stronger effect = lower value
[6] = MRP1 drug-resistance reversers in H69AR cells – cell-based, doxorubicin co-treatment, pilot screen (AID 601;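 active means viability loss from added drug above about 55%, and viability with drug at most 40%, in both replicates, limit read from the data, passing the limit was not always enough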); conditions: CellTiter-Glo, 72 h, at 10 µM; for differential viability (reversal): stronger effect = higher value
[7] = yeast transport mutant growth inhibition pilot in 384-well plates, post-Golgi transport modulator project (AID 636; in the data active means inhibition above about 31%); conditions: absorbance 615 nm, about 18 h, stronger effect = higher value
[8] = growth suppression of yeast trafficking mutant, preliminary HTS, modulators of trafficking downstream of Golgi apparatus project, 1536-format plate, OD 615 nm (AID 637; in the data active means inhibition above about 30%); conditions: yeast transport mutant growth, absorbance 615 nm, 18 h; stronger effect = higher value
[9] = H69AR cells + 2 uM doxorubicin, measured here: viability with 2 uM doxorubicin, stronger effect = lower value
[10] = H69AR cells, compound alone cytotoxicity

Row | SMILES | viability [1] | Her2 level [2] | viability [3] | viability [4] | viability [5] | differential viability (reversal) ([6]; H69AR cells + 2 uM doxorubicin) | viability [6, 9] | viability [6, 10] | inhibition [7] | inhibition [8]
1 | Cc1nc(C)c(C(=O)Nc2ccc(C)c(F)c2)o1 | 92% | 80% (inactive) | 92% (inactive) | 117% (inactive) | 94.8% (inactive) | 15.5% (inactive) | 79.3% | 94.8% | -5.54% (inactive) | 1% (inactive)
2 | O=C(O)CCCC(=O)Nc1ccc(Br)cc1C(=O)O | 95.5% | 90% (inactive) | 95.5% (inactive) | 93.8% (inactive) | 96.8% (inactive) | 14.4% (inactive) | 82.4% | 96.8% | -0.53% (inactive) | -0.16% (inactive)
3 | CC(NC(=O)Nc1nccs1)(C(F)(F)F)C(F)(F)F | 102% | 83.5% (inactive) | 102% (inactive) | 103% (inactive) | 99.7% (inactive) | 3.42% (inactive) | 96.2% | 99.7% | -7.26% (inactive) | -6.51% (inactive)
4 | CCOc1ccc(Cc2nn[nH]n2)cc1 | 86.5% | 84.5% (inactive) | 86.5% (inactive) | 108% (inactive) | 101% (inactive) | 5.14% (inactive) | 96.3% | 101% | -5.89% (inactive) | -3.49% (inactive)
5 | CN(C)c1ccc(/C(=N\O)c2ccccc2)cc1 | 98.5% | 114% (inactive) | 98.5% (inactive) | 93.9% (inactive) | 92.8% (inactive) | 2.59% (inactive) | 90.3% | 92.8% | 0.13% (inactive) | -13.5% (inactive)
6 | O=C(CCN1CCN(c2ccc(F)cc2)CC1)Nc1ccccc1F | 91.5% | 91% (inactive) | 91.5% (inactive) | 90.4% (inactive) | 86% (inactive) | -5.33% (inactive) | 91.3% | 86% | -5.73% (inactive) | 4.75% (inactive)
7 | CCN(CC)S(=O)(=O)c1ccc(C(=O)Oc2ccc3c(c2)OCO3)cc1 | 101% | 84% (inactive) | 101% (inactive) | 86.6% (inactive) | 90.5% (inactive) | 4.36% (inactive) | 86.1% | 90.5% | -5.53% (inactive) | -4.13% (inactive)
8 | COc1ccc(OCCOC(=O)c2cccs2)cc1 | 97.5% | 92% (inactive) | 97.5% (inactive) | 111% (inactive) | 109% (inactive) | 19% (inactive) | 89.5% | 109% | -6.22% (inactive) | 5.24% (inactive)
9 | CCOc1ccc(CSC(CC(=O)O)C(=O)O)cc1 (stereo not given) | 90% | 83.5% (inactive) | 90% (inactive) | 84.1% (inactive) | 84.2% (inactive) | -2.67% (inactive) | 86.8% | 84.2% | -3.29% (inactive) | 0.55% (inactive)
10 | COc1ccc(NC(=O)C(C)NS(=O)(=O)c2ccc(NC(C)=O)cc2)cc1Cl (stereo not given) | 124% | 97% (inactive) | 124% (inactive) | 103% (inactive) | 95% (inactive) | 7.65% (inactive) | 87.4% | 95% | -6% (inactive) | -1.75% (inactive)
11 | Cc1ccccc1-c1nc(CN2CCC(C(=O)NCCCN3CCOCC3)CC2)c(C)o1 | 86.5% | 107% (inactive) | 86.5% (inactive) | 74% (inactive) | 97.2% (inactive) | 5.29% (inactive) | 91.9% | 97.2% | 1.58% (inactive) | -4.29% (inactive)
12 | COc1ccccc1N1C(=O)CC(Sc2nc(C)cc(C)n2)C1=O (stereo not given) | 87% | 96.5% (inactive) | 87% (inactive) | 102% (inactive) | 83.4% (inactive) | -9.3% (inactive) | 92.7% | 83.4% | -5.84% (inactive) | -7.21% (inactive)
13 | O=c1c(F)cn(C2CCCO2)c(=O)n1Cc1c(F)cccc1Cl (stereo not given) | 94.5% | 94% (inactive) | 94.5% (inactive) | 92.8% (inactive) | 91.1% (inactive) | -2.1% (inactive) | 93.2% | 91.1% | -0.13% (inactive) | -8.39% (inactive)
14 | COc1ccccc1NC(=O)C1=C(C)Nc2nnnn2C1c1ccccc1OC (stereo not given) | 94% | 76.5% (inactive) | 94% (inactive) | 113% (inactive) | 98.9% (inactive) | 10.4% (inactive) | 88.5% | 98.9% | -4.16% (inactive) | -1.5% (inactive)
15 | O=C(CSc1nc2ccccc2s1)N1CCOCC1 | 119% | 106% (inactive) | 119% (inactive) | 83.6% (inactive) | 90.4% (inactive) | -6.72% (inactive) | 97.1% | 90.4% | -2.27% (inactive) | -9.03% (inactive)
16 | COCCCNC(=O)c1ccc2c(c1)OCO2 | 96.5% | 93.5% (inactive) | 96.5% (inactive) | 89.9% (inactive) | 89.8% (inactive) | -1.48% (inactive) | 91.3% | 89.8% | -2.76% (inactive) | 5.74% (inactive)
